Consider four molecules from ChEMBL document CHEMBL3259712, “New 5-unsubstituted dihydropyridines with improved CaV1.3 selectivity as potential neuroprotective agents against ischemic injury” (J Med Chem, 2014).

Activity calls are given as the source filed them. The calls are words filed in the database; no cut-off is given here.

Data set [1] addresses Voltage-dependent L-type calcium channel subunit alpha-1C (Rattus norvegicus, UniProt P22002). Put plainly: Inhibition of rat Cav1.2 channel in rat mesenteric artery assessed as relaxation of 70 mM K+ induced contraction. The data set is classed as tissue-based. To be noted: for inhibition (INH): rat. Summed up:
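Third-order mesenteric artery segments (2 mm) from 6-month-old Wistar Kyoto rats on a wire myograph, isometric tension, Krebs−Henseleit at 37 °C, pH 7.4. Segments equilibrated, stretched to optimal diameter, tested with 120 mM KCl, endothelium checked with 10 μM acetylcholine.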

The subject of data set [2] is SH-SY5Y. Kind of data set: Neuroprotective activity against K+ induced Ca2+ overload in human SH-SY5Y cells assessed as protection at 0.3 uM after 24 hrs by MTT assay relative to control. The data set is classed as functional. (Tetrazolium dyes change colour on reduction, which living cells bring about.)
Data set [3] relates to SH-SY5Y. Kind of data set: Neuroprotective activity against rotenone-oligomycin A-induced oxidative stress in human SH-SY5Y cells assessed as survival at 5 uM co-incubated rot/oligo for 24 hrs by MTT assay (Rvb =65.6 +/- 1.3%). Particulars: read-out: Survival. In kind it is functional.
The subject of data set [4] is SH-SY5Y. Put plainly: Neuroprotective activity against K+ induced Ca2+ overload in human SH-SY5Y cells assessed as survival at 0.3 uM after 24 hrs by MTT assay (reference value: 52.1 +/- 3.5%). The data set is classed as functional. Particulars: read-out: Survival.
Data set [5] has as its system SH-SY5Y. Kind of data set: Neuroprotective activity against K+ induced Ca2+ overload in human SH-SY5Y cells assessed as survival at 5 uM after 24 hrs by MTT assay (reference value: 52.1 +/- 3.5%). Particulars: read-out: Survival. The data set is classed as functional.
For data set [6], the system named is SH-SY5Y. Kind of data set: Neuroprotective activity against K+ induced Ca2+ overload in human SH-SY5Y cells assessed as protection at 5 uM after 24 hrs by MTT assay relative to control. In kind it is functional. In a few lines: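 SH-SY5Y cells, 1 × 10⁵/well, 1% FBS medium, up to 13 passages. Compound diluted from 10⁻² M DMSO stock to 5 μM and co-incubated 24 h with 70 mM K⁺ (hypertonic); DMSO-only controls. MTT at 5 mg/mL for 2 h at 37 °C, read at 540 nm. % protection computed against basal as 100% survival and normalized to K⁺ toxicity; at least five cultures in triplicate.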

The test system of the next data set is Hippocampus. Kind of data set: Neuroprotective activity against oxygen-glucose deprivation induced-oxidative stress in rat hippocampal slices assessed as maximum protection treated at 10 uM during 120 mins of reoxygenation period by MTT assay (Rvb =40%). The data set is classed as functional. In a few lines: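 Transverse hippocampal slices ([…] as printed) from adult male Sprague−Dawley rats (275−325 g). After 30 min stabilization, 15 min OGD at 37 °C in glucose-free Krebs (2-deoxyglucose) under 95% N₂/5% CO₂, then 120 min reoxygenation in oxygenated Krebs with compound (1, 3, 10 μM) present. MTT at 0.5 mg/mL for 30 min at 37 °C; control slices set as 100%; five experiments.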

The subject of data set [7] is SH-SY5Y. Kind of data set: Neuroprotective activity against rotenone-oligomycin A-induced oxidative stress in human SH-SY5Y cells assessed as protection incubated with rot/oligo for 8 hrs followed by treated with compound at 5 uM for 16 hrs by MTT assay relative to control. The data set is classed as functional. Summed up:
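SH-SY5Y cells cultured 24 h, then exposed to rotenone/oligomycin A (30/10 μM) for 8 h at 37 °C. Stressor was removed and cells incubated 16 h with compound in 1% FBS medium. Melatonin 0.3 μM was the positive control, and compounds were used at 5 μM. Viability by MTT; % protection against basal as 100%, normalized to rot/olig toxicity; five to seven cultures in triplicate.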

For data set [8], the system named is SH-SY5Y. Put plainly: Neuroprotective activity against rotenone-oligomycin A-induced oxidative stress in human SH-SY5Y cells assessed as survival incubated with rot/oligo for 8 hrs followed by treated with compound at 5 uM for 16 hrs by MTT assay (Rvb =70.6 +/- 1.8%). The data set is classed as functional. Particulars: read-out: Survival. In a few lines: (§1)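 SH-SY5Y cells cultured 24 h, then exposed to rotenone/oligomycin A (30/10 μM) for 8 h at 37 °C. Stressor removed; compound in 1% FBS medium added for 16 h. DMSO-only control. MTT reduction (5 mg/mL, 2 h, 37 °C; OD 540 nm). Survival relative to untreated basal; mean ± SEM of five to seven cultures in triplicate.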

The subject of data set [9] is SH-SY5Y. Put plainly: Neuroprotective activity against rotenone-oligomycin A-induced oxidative stress in human SH-SY5Y cells assessed as protection at 5 uM co-incubated rot/oligo for 24 hrs by MTT assay relative to control. In kind it is functional. Summed up:
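SH-SY5Y cells in 1% FBS medium co-incubated 24 h with compound and rotenone/oligomycin A (30/10 μM). Melatonin 0.3 μM was the positive control, and compounds were used at 5 μM. Viability by MTT reduction at 540 nm. % protection computed against basal as 100% and normalized to rot/olig toxicity; five to seven cultures in triplicate.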

Data set [10] concerns SH-SY5Y. Put plainly: Neuroprotective activity against rotenone-oligomycin A-induced oxidative stress in human SH-SY5Y cells assessed as protection incubated with rot/oligo for 8 hrs followed by treated with compound at 0.3 uM for 16 hrs by MTT assay relative to control. In kind it is functional.
The test system of data set [11] is SH-SY5Y. Put plainly: Neuroprotective activity against rotenone-oligomycin A-induced oxidative stress in human SH-SY5Y cells assessed as survival incubated with rot/oligo for 8 hrs followed by treated with compound at 0.3 uM for 16 hrs by MTT assay (Rvb =70.6 +/- 1.8%). The data set is classed as functional. To be noted: read-out: Survival. In a few lines: as §1

Data set [12] deals with SH-SY5Y. Kind of data set: Neuroprotective activity against rotenone-oligomycin A-induced oxidative stress in human SH-SY5Y cells assessed as survival at 0.3 uM co-incubated rot/oligo for 24 hrs by MTT assay (Rvb =65.6 +/- 1.3%). The data set is classed as functional. To be noted: read-out: Survival.
Data set [13] relates to SH-SY5Y. Kind of data set: Neuroprotective activity against rotenone-oligomycin A-induced oxidative stress in human SH-SY5Y cells assessed as protection at 0.3 uM co-incubated rot/oligo for 24 hrs by MTT assay relative to control. The data set is classed as functional.
Data set [14] deals with Voltage-dependent L-type calcium channel subunit alpha-1D (Homo sapiens, UniProt Q01668). Kind of data set: Inhibition of human Cav1.3 channel in human SH-SY5Y cells assessed as 70 mM K+ induced calcium elevation compound treated 15 mins before stimulus by Fluo-4/AM assay. In kind it is cell-based. Summed up:
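SH-SY5Y cells grown 2 days, loaded with 10 μM Fluo-4/AM for 1 h at 37 °C in serum-free medium, washed with Krebs-HEPES and held 15 min at room temperature. Compound applied 15 min before 70 mM KCl.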

Data set [15] can be described thus: Selectivity ratio of IC50 for human Cav1.3 channel to IC50 for rat Cav1.2 channel.

The IC50 is the concentration needed to halve the response being measured. A word on the inhibition: it is the share of the control response that was lost under treatment.

Sequence of Voltage-dependent L-type calcium channel subunit alpha-1D (Q01668 whole entry): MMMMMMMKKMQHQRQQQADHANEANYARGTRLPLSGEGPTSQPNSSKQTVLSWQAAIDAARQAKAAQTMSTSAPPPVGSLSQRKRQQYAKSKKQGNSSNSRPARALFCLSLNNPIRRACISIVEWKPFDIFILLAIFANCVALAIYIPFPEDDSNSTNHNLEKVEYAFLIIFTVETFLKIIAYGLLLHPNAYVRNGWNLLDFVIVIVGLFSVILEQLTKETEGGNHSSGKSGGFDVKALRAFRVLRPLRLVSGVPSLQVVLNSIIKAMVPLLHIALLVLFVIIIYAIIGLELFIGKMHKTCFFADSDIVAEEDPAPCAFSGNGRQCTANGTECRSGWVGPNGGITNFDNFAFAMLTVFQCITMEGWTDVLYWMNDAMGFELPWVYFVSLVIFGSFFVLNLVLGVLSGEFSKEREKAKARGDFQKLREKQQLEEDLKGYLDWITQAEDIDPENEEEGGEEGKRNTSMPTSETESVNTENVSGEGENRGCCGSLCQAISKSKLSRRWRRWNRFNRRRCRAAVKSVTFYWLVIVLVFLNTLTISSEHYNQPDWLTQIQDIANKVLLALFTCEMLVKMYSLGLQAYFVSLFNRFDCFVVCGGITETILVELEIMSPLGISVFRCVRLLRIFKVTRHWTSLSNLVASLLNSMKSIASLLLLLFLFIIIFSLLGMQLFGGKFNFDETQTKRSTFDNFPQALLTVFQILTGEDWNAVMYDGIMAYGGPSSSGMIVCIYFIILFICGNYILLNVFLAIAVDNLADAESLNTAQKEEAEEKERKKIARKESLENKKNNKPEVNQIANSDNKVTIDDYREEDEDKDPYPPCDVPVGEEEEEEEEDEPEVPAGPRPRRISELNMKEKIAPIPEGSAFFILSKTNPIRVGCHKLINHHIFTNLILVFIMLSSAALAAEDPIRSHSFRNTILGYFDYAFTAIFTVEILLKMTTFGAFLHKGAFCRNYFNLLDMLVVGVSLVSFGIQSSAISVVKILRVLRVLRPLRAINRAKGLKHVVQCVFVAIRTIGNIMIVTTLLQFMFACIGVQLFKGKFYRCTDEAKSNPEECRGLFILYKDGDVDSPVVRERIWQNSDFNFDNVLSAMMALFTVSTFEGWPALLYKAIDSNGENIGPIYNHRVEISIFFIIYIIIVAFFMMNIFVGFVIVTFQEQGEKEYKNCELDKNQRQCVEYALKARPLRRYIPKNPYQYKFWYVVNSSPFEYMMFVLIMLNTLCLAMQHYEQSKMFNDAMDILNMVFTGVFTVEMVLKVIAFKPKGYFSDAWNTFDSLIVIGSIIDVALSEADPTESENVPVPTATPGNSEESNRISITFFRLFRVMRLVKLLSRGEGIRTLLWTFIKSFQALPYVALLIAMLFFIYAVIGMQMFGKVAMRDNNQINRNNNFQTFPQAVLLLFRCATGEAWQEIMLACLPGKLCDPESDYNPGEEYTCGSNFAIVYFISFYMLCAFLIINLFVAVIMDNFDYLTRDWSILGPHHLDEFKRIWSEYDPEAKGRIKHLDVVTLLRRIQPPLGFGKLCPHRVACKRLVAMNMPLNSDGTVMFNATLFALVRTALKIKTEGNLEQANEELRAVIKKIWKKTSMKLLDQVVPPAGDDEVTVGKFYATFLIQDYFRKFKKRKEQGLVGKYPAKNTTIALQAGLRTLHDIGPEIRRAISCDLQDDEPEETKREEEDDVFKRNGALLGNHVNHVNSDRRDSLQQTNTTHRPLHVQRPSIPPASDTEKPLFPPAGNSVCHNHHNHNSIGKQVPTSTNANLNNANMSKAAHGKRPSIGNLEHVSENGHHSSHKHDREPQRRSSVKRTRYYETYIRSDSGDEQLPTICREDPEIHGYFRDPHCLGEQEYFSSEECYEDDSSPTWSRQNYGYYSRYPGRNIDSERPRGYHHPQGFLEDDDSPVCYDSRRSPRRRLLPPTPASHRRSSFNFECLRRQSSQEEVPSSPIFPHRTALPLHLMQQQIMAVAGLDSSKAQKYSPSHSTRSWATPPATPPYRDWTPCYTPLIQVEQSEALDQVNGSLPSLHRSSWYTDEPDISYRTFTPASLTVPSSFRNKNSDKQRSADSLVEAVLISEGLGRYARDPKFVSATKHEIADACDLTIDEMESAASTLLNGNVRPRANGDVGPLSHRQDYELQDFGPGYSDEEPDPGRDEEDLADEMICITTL
Sequence of Voltage-dependent L-type calcium channel subunit alpha-1C (P22002 whole entry): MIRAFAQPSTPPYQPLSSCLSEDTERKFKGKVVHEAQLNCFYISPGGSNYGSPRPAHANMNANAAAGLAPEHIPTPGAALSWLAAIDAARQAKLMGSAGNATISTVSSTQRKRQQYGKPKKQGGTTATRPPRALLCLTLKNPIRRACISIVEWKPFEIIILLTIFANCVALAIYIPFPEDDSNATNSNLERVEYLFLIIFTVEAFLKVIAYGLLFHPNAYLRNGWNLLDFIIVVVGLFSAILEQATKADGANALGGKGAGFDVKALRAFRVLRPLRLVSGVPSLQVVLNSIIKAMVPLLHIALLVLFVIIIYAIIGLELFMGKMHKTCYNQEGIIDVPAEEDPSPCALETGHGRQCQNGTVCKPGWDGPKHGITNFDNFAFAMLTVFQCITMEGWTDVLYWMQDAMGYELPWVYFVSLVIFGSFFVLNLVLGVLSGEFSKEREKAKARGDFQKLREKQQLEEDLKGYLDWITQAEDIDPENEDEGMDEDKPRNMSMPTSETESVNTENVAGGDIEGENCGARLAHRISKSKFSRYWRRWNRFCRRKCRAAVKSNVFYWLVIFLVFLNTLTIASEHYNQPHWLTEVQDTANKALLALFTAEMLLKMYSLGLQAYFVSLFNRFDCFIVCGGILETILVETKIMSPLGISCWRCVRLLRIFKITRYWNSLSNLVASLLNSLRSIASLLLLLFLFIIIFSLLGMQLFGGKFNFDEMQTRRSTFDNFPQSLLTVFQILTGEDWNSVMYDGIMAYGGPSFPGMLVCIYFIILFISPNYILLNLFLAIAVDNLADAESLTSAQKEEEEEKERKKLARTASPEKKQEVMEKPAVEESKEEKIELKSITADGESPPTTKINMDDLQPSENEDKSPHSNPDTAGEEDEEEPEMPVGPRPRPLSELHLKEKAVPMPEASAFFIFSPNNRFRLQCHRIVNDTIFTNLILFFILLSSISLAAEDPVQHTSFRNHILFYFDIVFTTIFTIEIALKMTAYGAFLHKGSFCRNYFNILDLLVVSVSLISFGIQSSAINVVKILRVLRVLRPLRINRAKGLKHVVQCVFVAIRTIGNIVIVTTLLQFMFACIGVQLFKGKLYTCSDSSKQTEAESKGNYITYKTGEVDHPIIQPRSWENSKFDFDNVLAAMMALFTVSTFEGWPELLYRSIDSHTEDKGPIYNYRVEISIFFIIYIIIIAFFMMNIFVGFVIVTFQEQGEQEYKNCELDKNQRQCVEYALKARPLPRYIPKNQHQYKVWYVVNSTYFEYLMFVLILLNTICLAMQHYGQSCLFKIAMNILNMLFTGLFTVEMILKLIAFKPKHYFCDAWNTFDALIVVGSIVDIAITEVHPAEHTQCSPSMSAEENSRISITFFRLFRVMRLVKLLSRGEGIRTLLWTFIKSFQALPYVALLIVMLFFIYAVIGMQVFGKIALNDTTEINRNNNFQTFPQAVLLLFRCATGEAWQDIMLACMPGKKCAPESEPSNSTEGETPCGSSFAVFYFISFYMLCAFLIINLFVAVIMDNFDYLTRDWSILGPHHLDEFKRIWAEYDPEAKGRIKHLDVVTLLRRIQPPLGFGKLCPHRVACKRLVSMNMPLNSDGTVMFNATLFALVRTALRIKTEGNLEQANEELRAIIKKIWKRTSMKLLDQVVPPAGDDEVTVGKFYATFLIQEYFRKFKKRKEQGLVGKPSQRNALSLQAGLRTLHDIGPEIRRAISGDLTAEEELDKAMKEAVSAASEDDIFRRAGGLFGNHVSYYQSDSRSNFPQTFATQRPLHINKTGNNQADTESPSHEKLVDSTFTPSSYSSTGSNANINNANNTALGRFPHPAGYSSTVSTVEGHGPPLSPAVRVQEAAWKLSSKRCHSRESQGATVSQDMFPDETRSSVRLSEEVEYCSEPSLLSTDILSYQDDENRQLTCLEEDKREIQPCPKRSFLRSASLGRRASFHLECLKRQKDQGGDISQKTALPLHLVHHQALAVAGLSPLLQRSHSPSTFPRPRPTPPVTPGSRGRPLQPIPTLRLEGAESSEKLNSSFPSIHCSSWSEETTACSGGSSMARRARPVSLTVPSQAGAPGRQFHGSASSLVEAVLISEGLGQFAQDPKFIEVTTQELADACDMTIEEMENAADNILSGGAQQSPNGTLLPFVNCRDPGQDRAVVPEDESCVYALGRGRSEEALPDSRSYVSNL

As for `COC(=O)C1=C(C)NC(C)=C(C(=O)OC)C1c1ccccc1[N+](=O)[O-]` [NIFEDIPINE], the “inhibition (INH)” value in data set [1] is recorded as “Dose-dependent effect”. Besides, the Activity is 15.8% in the data set with SH-SY5Y [2], 20% in the data set on SH-SY5Y [6], 11.7% in the data set with SH-SY5Y [7] and 29.3% in the data set on SH-SY5Y [9]. For the same molecule, the viability at 5 µM in the data set with SH-SY5Y [3] was 78.4%; in the data set on SH-SY5Y [5] it was 62.9%; in the data set with SH-SY5Y [8], 73.8%. Also, in the data set with SH-SY5Y [4], the viability at 0.3 µM amounted to 58.7%. Also, the result with Hippocampus was inactive.
In the case of `COc1ccc2[nH]cc(CCNC(C)=O)c2c1` [MELATONIN], the Activity was determined as 58.3% in the data set with SH-SY5Y [10] and 44.7% in the data set with SH-SY5Y [13]. Further, the viability at 0.3 µM in the data set on SH-SY5Y [11] is 87.8%; in the data set on SH-SY5Y [12], 82.5%.
As for `CC1=C(C(=O)SC(C)(C)C)C(/C(C)=C/c2ccccc2)C=C(c2ccccc2)N1` (configuration not stated), the IC50 was 20.3 µM in data set [1] and 63.1 µM in [14]. For the same molecule, in data set [1], the “inhibition (INH)” value is on record as “Dose-dependent effect”. Also, the values for the viability at 5 µM with SH-SY5Y [3], with SH-SY5Y [5] and with SH-SY5Y [8] were 83.7%, 69% and 86.2%, respectively. Moreover, the Ratio IC50 in data set [15] came out at 3.1. Further, the Activity in the data set with SH-SY5Y [6] worked out at 35.3%; with Hippocampus it was 45%; in the data set with SH-SY5Y [7], 52.2%; in the data set with SH-SY5Y [9] it was 52.4%.
As to `CCOC(=O)C1=C(C)NC(c2ccccc2)=CC1c1ccc(C)cc1` (configuration not stated), the IC50 in data set [1] amounted to 10.6 µM; in data set [14] it was 20.6 µM. Besides, in data set [1], the “inhibition (INH)” value is “Dose-dependent effect”. Besides, the inhibition in [14] came to 43%. Besides, the viability at 5 µM is 83.5% in the data set with SH-SY5Y [3], 72.3% in the data set with SH-SY5Y [5] and 88% in the data set on SH-SY5Y [8]. In addition, the Ratio IC50 in [15] stood at 1.9. In addition, the Activity in the data set on SH-SY5Y [6] turned out to be 39.8%; with Hippocampus it was 45%; in the data set with SH-SY5Y [7], 60.1%; in the data set on SH-SY5Y [9], 53.3%.
